Columns and labels:
[1] = system: D. magna; assay: 48 h acute toxicity test, single chemicals; type: in vivo, Daphnia magna; conditions: for LC50: read-out: LC50 (μM)(95% CI)
[2] = system: Daphnia HR96; conditions: ref Karimullina et al., 2012; cited from earlier work
[3] = system: detoxification and sphingolipid homeostasis genes; assay: qPCR confirmation of differential gene expression; type: in vivo, Daphnia magna; conditions: 20 or 40 μM atrazine, 96 h, at least one of the concentrations
Procedure, shortened: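 RNA stabilised and stored at −80°C; 2 μg reverse-transcribed with MMLV. SYBR Green qPCR; efficiency from a 1:1–1:1024 dilution series of pooled untreated and treated samples; triplicate 1:15-diluted samples quantified.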

[4] = system: detoxification genes; assay: RNA sequencing, differential gene expression after atrazine exposure; type: in vivo, Daphnia magna; conditions: 40 μM atrazine, 96 h
[5] = system: D. magna; type: in vivo, Daphnia magna; conditions: neonates, 48 h, 40 μM atrazine
[6] = 48 h acute toxicity test, single chemicals; type: in vivo, Daphnia magna; conditions: Daphnia magna, in vivo, LC50 (μM)(95% CI)
[7] = neonates (<24 h old), 48 h, chemical individually, (95% CI)
[8] = neonates (<24 h old), 48 h, chemical individually

In the case of `CC(C)(c1ccc(O)cc1)c1ccc(O)cc1` [BPA, bisphenol A], the Hillslope [1, 7] was −6.891 (−10.34 to −3.438).

For `CCNc1nc(Cl)nc(NC(C)C)n1` [atrazine], the “potency for activating Daphnia HR96” value [2] is given as “greatest potency”, the “expression of two GSTs, cyp370a9, ADH-A and two sphingomyelinases by qPCR” value [3] is given as “significantly up-regulated” and the “logFC, GST 1” value ([4]; glutathione metabolism pathway) is given as 1.33. The “logFC, aminopeptidase” value ([4]; glutathione metabolism pathway) was 1.13, the “number of significantly down-regulated genes” value ([4]; of 26,646 genes identified) was 441 and the “number of significantly up-regulated genes” value ([4]; of 26,646 genes identified) was 675.

With `O=S1OCC2C(CO1)C1(Cl)C(Cl)=C(Cl)C2(Cl)C1(Cl)Cl` (centres unmarked) [endosulfan] the “drop of LC50 in atrazine-containing binary mixture vs chemical alone” value [5] was 60% and the Hillslope [1, 7] was −8.310 (−10.52 to −6.098).

For `Oc1cc(Cl)ccc1Oc1ccc(Cl)cc1Cl` [triclosan], the Hillslope [1, 7] was −4.365 (−6.091 to −3.083) and the LC50 [1, 8] was 1.08 µM.

For `CCCCCCCCCc1ccc(O)cc1` [p-nonylphenol], the “drop of LC50 in atrazine-containing binary mixture vs chemical alone” value [5] was 25%, the Hillslope ([1]; Daphnia magna, in vivo) was −5.895 (−8.000 to −3.790) and the LC50 [6] was 1.94 µM.

With `CCOP(=S)(OCC)Oc1ccc([N+](=O)[O-])cc1` [parathion] the Hillslope [1, 7] was −4.831 (−8.368 to −1.294) and the LC50 [1, 8] was 0.0122 µM.

With `CCOP(=S)(OCC)Oc1nc(Cl)c(Cl)cc1Cl` [chlorpyrifos] the Hillslope [1, 7] was −2.498 (−3.795 to −1.496).

Reference: paper PMC5651997 (Chemosphere, 2017)
